Counter-ions that a name gives are not always drawn. Like-named read-outs stand apart in the source and are kept apart here.
How the values were obtained:
[1] = system: patients with advanced hematological malignancies; experiment: Phase 1 dose escalation, safety and toxicity, Arm 1; details: human, in vivo
[2] = Plasma pharmacokinetics of pracinostat; type: in vivo, human; details: for half-life / Tmax / AUC(0-inf) / Cmax: human, plasma; for AUC(0-inf): AUC0-inf
Procedure, shortened: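 The test compound was given orally at 10–120 mg to patients with hematologic malignancies. AUC0-inf was noncompartmental, t1/2 came from the terminal log-linear phase (≥3 last points), and Cmax/Tmax were read from the curves.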

[3] = system: histone H3 acetylation (AcH3) in peripheral blood mononuclear cells; experiment: Pharmacodynamics: AcH3 levels in PBMCs; type: in vivo, human; details: ten subjects; maximal at 3 h post-dose; no dose-dependent increase
[4] = system: patients with advanced hematological malignancies; experiment: Efficacy; type: in vivo, human
[5] = in vivo studies; cited from earlier work
[6] = system: patients with advanced solid tumors; details: cited from earlier work; for stable disease (SD) as best response, patients: advanced solid tumors
HDAC = details: pan-HDACI; cited from earlier work
[7] = cited from earlier work
[8] = po, 40 mg, Day 15, 40 mg oral, n=5, mean±SD
[9] = po, 40 mg, Day 1, 40 mg oral, n=6, mean±SD
[10] = po, 60 mg, Day 1, 60 mg oral, n=3, mean±SD
[11] = po, 60 mg, Day 15, 60 mg oral, n=3, mean±SD
[12] = po, 80 mg, Day 1, 80 mg oral, n=3, mean±SD
[13] = po, 80 mg, Day 15, 80 mg oral, n=3, mean±SD
[14] = po, 100 mg, Day 1, 100 mg oral, n=3, mean±SD
[15] = po, 100 mg, Day 15, 100 mg oral, n=3, mean±SD
[16] = po, 120 mg, Day 1, 120 mg oral, n=6, mean±SD
[17] = po, 120 mg, Day 15, 120 mg oral, n=2, mean

SMILES: CCCCc1nc2cc(/C=C/C(=O)NO)ccc2n1CCN(CC)CC [Pracinostat, 3-[2-butyl-1-(2-diethylaminoethyl)-1H-benzoimidazol-5-yl]-N-hydroxyacrylami-hydrochloride]
- AEs leading to a dose-interruption, patients [1]: 34%
- AEs leading to a dose-reduction, patients [1]: 27%
- Anemia, treatment-related adverse event, All Grades [1]: 5%
- Anemia, treatment-related adverse event, Grade ≥ 3 [1]: 5%
- Anorexia, treatment-related adverse event, All Grades [1]: 23%
- Anorexia, treatment-related adverse event, Grade ≥ 3 [1]: 2%
- Constipation, treatment-related adverse event, All Grades [1]: 5%
- Constipation, treatment-related adverse event, Grade ≥ 3 [1]: 0%
- Diarrhea, treatment-related adverse event, All Grades [1]: 16%
- Diarrhea, treatment-related adverse event, Grade ≥ 3 [1]: 2%
- Elevated ALT, treatment-related adverse event, All Grades [1]: 0%
- Elevated ALT, treatment-related adverse event, Grade ≥ 3 [1]: 0%
- Fatigue, treatment-related adverse event, All Grades [1]: 41%
- Fatigue, treatment-related adverse event, Grade ≥ 3 [1]: 11%
- Infections, treatment-related adverse event, All Grades [1]: 9%
- Infections, treatment-related adverse event, Grade ≥ 3 [1]: 9%
- Nausea, treatment-related adverse event, All Grades [1]: 30%
- Nausea, treatment-related adverse event, Grade ≥ 3 [1]: 0%
- Neutropenia, treatment-related adverse event, All Grades [1]: 2%
- Neutropenia, treatment-related adverse event, Grade ≥ 3 [1]: 2%
- QTc prolongation, treatment-related adverse event, All Grades [1]: 7%
- QTc prolongation, treatment-related adverse event, Grade ≥ 3 [1]: 5%
- Thrombocytopenia, treatment-related adverse event, All Grades [1]: 14%
- Thrombocytopenia, treatment-related adverse event, Grade ≥ 3 [1]: 11%
- Vomiting, treatment-related adverse event, All Grades [1]: 14%
- Vomiting, treatment-related adverse event, Grade ≥ 3 [1]: 0%
- discontinuation of pracinostat due to an AE, patients [1]: 25%
- patients who experienced a grade ≥ 3 TRAE [1]: 20%
- patients who experienced at least 1 TRAE [1]: 77%
- pracinostat doses at which grade ≥ 3 thrombocytopenia was experienced [1]: ≥ 80 mg
- DLTs, patients ([1]; 28 days): 13%
- doses at which DLTs occurred ([1]; 28 days): ≥ 40 mg
- recommended phase II dose (RP2D) ([1]; po, 28 days): 60 mg
- accumulation between Day 1 and Day 15 following repeated dosing ([2]; 100-mg dose level): moderate accumulation
- plasma concentrations relative to IC50 for HDAC 1, 2, and 3 ([2]; all dose levels): above the 50% inhibitory concentration (IC50)
- half-life ([2]; oral, 120 mg, prolonged t1/2 reaching, discussion summary): ≤ 14 h
- Tmax ([2]; oral, range over dose levels, 40-120 mg, Days 1 and 15): 0.8 to 1.3 h
- half-life ([2]; oral, mean t1/2, range over dose levels, 40-120 mg, Days 1 and 15): 7 to 14.1 h
- AUC(0-inf) [2, 8]: 0.477 ± 0.191 µg·h/mL
- Cmax [2, 9]: 0.084 ± 0.034 µg/mL
- Cmax [2, 8]: 0.064 ± 0.019 µg/mL
- Tmax [2, 9]: 1.1 ± 0.7 h
- Tmax [2, 8]: 1.3 ± 0.7 h
- half-life ([2]; po, 40 mg, t1/2, Day 1, 40 mg oral, n=6, mean±SD): 9.4 ± 3.5 h
- half-life ([2]; po, 40 mg, t1/2, Day 15, 40 mg oral, n=5, mean±SD): 10.7 ± 2.3 h
- AUC(0-inf) [2, 10]: 0.948 ± 1.14 µg·h/mL
- AUC(0-inf) [2, 11]: 0.766 ± 0.746 µg·h/mL
- Cmax [2, 10]: 0.133 ± 0.117 µg/mL
- Cmax [2, 11]: 0.118 ± 0.135 µg/mL
- Tmax [2, 10]: 1 ± 0.5 h
- Tmax [2, 11]: 0.8 ± 0.3 h
- half-life ([2]; po, 60 mg, t1/2, Day 1, 60 mg oral, n=3, mean±SD): 12.1 ± 2.3 h
- half-life ([2]; po, 60 mg, t1/2, Day 15, 60 mg oral, n=3, mean±SD): 11.8 ± 3.4 h
- AUC(0-inf) [2, 12]: 1.05 ± 0.803 µg·h/mL
- AUC(0-inf) [2, 13]: 0.977 ± 0.459 µg·h/mL
- Cmax [2, 12]: 0.189 ± 0.182 µg/mL
- Cmax [2, 13]: 0.164 ± 0.122 µg/mL
- Tmax [2, 12]: 1.3 ± 0.8 h
- Tmax [2, 13]: 1.2 ± 0.3 h
- half-life ([2]; po, 80 mg, t1/2, Day 1, 80 mg oral, n=3, mean±SD): 7 ± 1.1 h
- half-life ([2]; po, 80 mg, t1/2, Day 15, 80 mg oral, n=3, mean±SD): 9.3 ± 4.1 h
- AUC(0-inf) [2, 14]: 1.17 ± 0.347 µg·h/mL
- AUC(0-inf) [2, 15]: 1.99 ± 0.682 µg·h/mL
- Cmax [2, 14]: 0.187 ± 0.099 µg/mL
- Cmax [2, 15]: 0.314 ± 0.143 µg/mL
- Tmax [2, 14]: 1.2 ± 0.3 h
- Tmax [2, 15]: 1 ± 0.5 h
- half-life ([2]; po, 100 mg, t1/2, Day 1, 100 mg oral, n=3, mean±SD): 8.4 ± 1.1 h
- half-life ([2]; po, 100 mg, t1/2, Day 15, 100 mg oral, n=3, mean±SD): 13.7 ± 5.6 h
- AUC(0-inf) [2, 16]: 1.36 ± 0.725 µg·h/mL
- AUC(0-inf) [2, 17]: 0.757 µg·h/mL
- Cmax [2, 16]: 0.202 ± 0.083 µg/mL
- Cmax [2, 17]: 0.096 µg/mL
- Tmax [2, 16]: 1.2 ± 0.4 h
- Tmax [2, 17]: 1 h
- half-life ([2]; po, 120 mg, t1/2, Day 1, 120 mg oral, n=6, mean±SD): 10.8 ± 3 h
- half-life ([2]; po, 120 mg, t1/2, Day 15, 120 mg oral, n=2, mean): 14.1 h
- effect of AZA administration on PK parameters for pracinostat ([2]; in vivo): not affected
- AcH3 levels in PBMCs [3]: increased across all dose levels
- PFS of responding AML patient ([4]; 80 mg dose level, 11 cycles): 362 days
- PFS of responding AML patient ([4]; 120 mg dose level, 8 cycles): 197 days
- progressive disease ([4]; 32 evaluable patients): 31%
- responders (CR or CCyR) ([4]; 32 evaluable patients): 6%
- Median OS ([4]; 95% CI: 114.0- NA): 362 days
- patients who died ([4]; Thirteen patients of 44): 30%
- increased half-life (t1/2) compared to vorinostat [5]: 3.3 fold
- increased oral bioavailability compared to vorinostat [5]: 4.1 fold
- stable disease (SD) as best response, patients ([6]; ref 12): 32%
- stable disease (SD) as best response, patients ([6]; ref 13): 21%
- dose of early emergence of grade 3 TRAEs and DLTs ([6]; continuous 5-day dosing every 2 weeks): 20 mg
- potency relative to vorinostat (HDAC): about twice

SMILES: O=C(CCCCCCC(=O)Nc1ccccc1)NO [vorinostat]
- half-life [7]: 1 to 2 h
